# How the values were obtained:
# [1] = molecular target: T1, Chromobox protein homolog 7 (Homo sapiens, UniProt O95931); assay: Binding affinity to recombinant human N-terminal GST-tagged CBX7 (1 to 62 residues) expressed in Escherichia coli […] by SPR analysis
# T1 sequence (O95931 whole entry): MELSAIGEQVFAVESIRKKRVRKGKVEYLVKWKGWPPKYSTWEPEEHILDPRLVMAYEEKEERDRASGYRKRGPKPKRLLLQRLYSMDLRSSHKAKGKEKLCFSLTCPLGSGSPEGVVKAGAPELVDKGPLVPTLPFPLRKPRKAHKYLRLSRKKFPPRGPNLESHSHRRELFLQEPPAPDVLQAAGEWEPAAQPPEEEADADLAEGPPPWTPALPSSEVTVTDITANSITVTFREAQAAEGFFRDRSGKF
# In short: (§1)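 Chromodomain expressed with N-terminal GST tag in E. coli BL21 (IPTG 0.2 mM at OD600 0.6–0.8, 28 C for 6 h), GSTrap purified, tag cleaved by PreScission protease, amine-coupled to CM5 chip at pH 4.0–4.5 (5000–10000 RU). […] Mean ± SD of at least two replicates, each in duplicate.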
# [2] = molecular target: T2, Chromodomain Y-like protein (Homo sapiens, UniProt Q9Y232); assay: Binding affinity to recombinant human N-terminal GST-tagged CDYL (1 to 60 residues) expressed in Escherichia coli […] by SPR analysis
# T2 sequence (Q9Y232 whole entry): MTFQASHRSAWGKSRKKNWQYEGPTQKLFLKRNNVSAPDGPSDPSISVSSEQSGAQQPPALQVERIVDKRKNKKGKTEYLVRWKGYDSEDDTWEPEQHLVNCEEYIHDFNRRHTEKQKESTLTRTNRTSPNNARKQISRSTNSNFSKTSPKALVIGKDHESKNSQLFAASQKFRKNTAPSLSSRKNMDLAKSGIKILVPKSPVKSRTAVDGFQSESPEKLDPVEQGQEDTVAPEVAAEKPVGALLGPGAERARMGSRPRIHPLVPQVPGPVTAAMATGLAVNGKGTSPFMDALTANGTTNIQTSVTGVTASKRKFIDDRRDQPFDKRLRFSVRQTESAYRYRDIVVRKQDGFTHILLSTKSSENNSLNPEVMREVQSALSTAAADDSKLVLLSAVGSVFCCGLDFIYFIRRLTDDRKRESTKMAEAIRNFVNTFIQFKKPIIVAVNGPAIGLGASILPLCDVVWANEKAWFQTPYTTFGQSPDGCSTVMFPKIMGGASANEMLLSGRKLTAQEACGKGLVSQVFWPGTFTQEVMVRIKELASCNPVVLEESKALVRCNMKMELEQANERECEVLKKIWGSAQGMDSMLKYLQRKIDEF
# In short: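 GST-tagged chromodomain expressed in E. coli BL21 with 0.2 mM IPTG at 28 °C for 6 h. Purified on GSTrap, tag removed with PreScission protease. Amine-coupled to CM5 chip at pH 4.0–4.5 (5000–10000 RU). Compound run as a 1.5- or 2-fold series from 100 µM in PBSP with 5% DMSO, 25 °C, 30 µL/min, 60 s association and 60 s dissociation.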
# [3] = molecular target: T3, Testis-specific chromodomain protein Y 1 (Homo sapiens, UniProt Q9Y6F8); assay: Binding affinity to recombinant human N-terminal GST-tagged CDY1 (1 to 65 residues) expressed in Escherichia coli […] by SPR analysis; in short: as §1
# T3 sequence (Q9Y6F8 whole entry): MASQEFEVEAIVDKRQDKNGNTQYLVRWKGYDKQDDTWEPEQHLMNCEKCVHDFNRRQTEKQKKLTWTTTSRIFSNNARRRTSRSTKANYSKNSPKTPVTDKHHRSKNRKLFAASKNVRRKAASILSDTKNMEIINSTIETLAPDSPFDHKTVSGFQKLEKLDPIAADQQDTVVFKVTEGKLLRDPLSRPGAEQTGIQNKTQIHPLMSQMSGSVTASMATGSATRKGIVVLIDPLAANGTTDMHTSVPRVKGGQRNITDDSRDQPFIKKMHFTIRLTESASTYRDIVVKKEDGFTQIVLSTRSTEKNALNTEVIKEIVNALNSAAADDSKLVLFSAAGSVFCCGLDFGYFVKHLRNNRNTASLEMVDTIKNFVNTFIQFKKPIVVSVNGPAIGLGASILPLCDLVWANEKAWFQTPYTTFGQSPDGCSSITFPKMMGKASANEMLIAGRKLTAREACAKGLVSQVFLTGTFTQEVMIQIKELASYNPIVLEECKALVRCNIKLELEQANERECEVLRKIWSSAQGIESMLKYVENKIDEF
# SH-SY5Y = assay: Cytotoxicity against human SH-SY5Y cells assessed as reduction in cell viability incubated for 24 hrs by CCK8 assay
# HEK-293T = assay: Cytotoxicity against human HEK293T cells assessed as reduction in cell viability incubated for 24 hrs by CCK8 assay
Compound,Kd [1] [µM],Kd [2] [µM],Kd [3] [µM],IC50 (SH-SY5Y) [µM],IC50 (HEK-293T) [µM]
CCN(CC)C1CCN(C(=O)Cn2c(=O)oc3ccc(F)cc32)CC1,2.8,2.8,4.5,,
COc1cccc(C(=O)CN2C(=O)COc3ccccc32)c1,53,13,11.3,,
COc1cccc(C(=O)Cn2c(=O)oc3ccc(OC)cc32)c1,17.2,7.7,15.6,,
O=C(Cn1c(=O)oc2cc(Br)ccc21)c1ccc2ccccc2c1,29.7,29,1.7,,
COc1cccc(C(=O)Cn2c(=O)[nH]c3ccc(Cl)cc32)c1,28.9,14.8,70.4,> 200,> 200
C[C@@H](CN1CCCC1)OC(=O)c1ccc(Cl)cc1Cl,,271,,,
CN(C)C1CCN(C(=O)Cn2c(=O)oc3ccccc32)CC1,,9.5,33.6,,
O=C(Cn1c(=O)oc2ccc(Br)cc21)c1ccc2ccccc2c1,9.5,5.8,14.8,,
O=C(Cn1c(=O)oc2ccccc21)c1c[nH]c2ccccc12,9.3,1.9,21,,
COc1ccccc1[C@@H]1NC(=O)c2c(sc3c2CCN(C)C3)N1,,53.2,,,
N#Cc1ccc2oc(=O)n(CC(=O)c3ccc4ccccc4c3)c2c1,,101,71.5,,
COc1cccc(C(=O)Cn2c(=O)oc3ccc(F)cc32)c1,3.4,6.2,,,
O=C(Cn1c(=O)oc2ccccc21)Nc1cccc2ccccc12,> 200,29,0.8,,
COc1ccc2oc(=O)n(CC(=O)c3ccc(N(C)C)cc3)c2c1,6.1,15.5,2.7,,
COc1ccc2oc(=O)n(CC(=O)c3c[nH]c4ccccc34)c2c1,20.3,7.2,36.4,,
O=C(Cn1c(=O)oc2ccccc21)N1CCC(N2CCOCC2)CC1,5.6,25.9,21,,
O=C(Cn1c(=O)sc2cc([N+](=O)[O-])ccc21)c1c[nH]c2ccccc12,8.8,71.7,14.4,,
Nc1ccc2c(c1)sc(=O)n2CC(=O)c1c[nH]c2ccccc12,6.5,3.5,51.1,,
O=C(Cn1c(=O)oc2ccc(F)cc21)c1c[nH]c2ccccc12,9.8,5.1,23.7,,
COc1cccc(C(=O)Cn2c(=O)oc3ccccc32)c1,,4.9,5.8,,
N#Cc1ccc2oc(=O)n(CC(=O)c3c[nH]c4ccccc34)c2c1,46.9,96.7,4.6,,
O=C(Cn1c(=O)sc2cc([N+](=O)[O-])ccc21)c1ccc2ccccc2c1,,26.8,123,,
O=C(Cn1c(=O)oc2ccc(F)cc21)c1ccc2ccccc2c1,40.2,20.1,210,,
COc1ccc2oc(=O)n(CC(=O)c3ccc4ccccc4c3)c2c1,59.5,1.5,1.5,,
COc1cccc(C(=O)CC2C(=O)Nc3ccc(Cl)cc32)c1 (racemic),,1.2,> 200,43.4,36.9
CCN(CC)CCOC(=O)CCc1cccc2ccccc12,,60.8,,,
O=C(Cn1c(=O)oc2ccccc21)Nc1ccc2ccccc2c1,19.6,18.9,20.4,,
O=C(Cn1c(=O)oc2ccccc21)N1CCC(N2CCCCC2)CC1,13.5,11.8,51.1,,

Compound,Kd [1] [µM],Kd [2] [µM],Kd [3] [µM],IC50 (SH-SY5Y) [µM],IC50 (HEK-293T) [µM]
O=C(CN1C(=O)COc2ccccc21)c1ccc2ccccc2c1,26.5,52.5,39.6,,
COc1ccc2oc(=O)n(CC(=O)c3ccc(OC)c(OC)c3)c2c1,3.9,5.5,11.3,,
COc1cccc(C(=O)Cn2cnc3ccccc32)c1,,10.1,4,,
COc1cccc(NC(=O)Cn2c(=O)oc3ccccc32)c1,14.8,7.3,1,,
COc1cccc(C(=O)Cn2c(=O)oc3ccc(C#N)cc32)c1,19.6,,42.1,,
CCCN1C(=O)C(O)(CC(=O)c2cc(Br)c(Br)o2)c2cc(Cl)ccc21 (configuration not stated),16,15.4,,,
CN1C(=O)C(O)(CC(=O)c2ccc3ccccc3c2)c2ccccc21 (configuration not stated),5.1,19.4,28.9,,
COc1cccc(C(=O)/C=C2\C(=O)Nc3ccc(Cl)cc32)c1,,15.4,10.3,21.5,16.6
COc1ccc(C(=O)Cn2c(=O)oc3ccccc32)cc1OC,48.5,14.6,23.8,,
CN(C)c1ccc(C(=O)Cn2c(=O)oc3ccc(F)cc32)cc1,78.1,90.1,34.6,,
CCCN1C(=O)C(O)(CC(=O)c2ccc3c(c2)CCCC3)c2ccccc21 (configuration not stated),7.2,50.5,89.5,,
CCN(CC)C1CCN(C(=O)Cn2c(=O)oc3ccccc32)CC1,46.6,5.8,,,
CN1C(=O)C(O)(CC(=O)c2cccc3ccccc23)c2ccccc21 (configuration not stated),2.4,128,24.7,,
CN1CCc2c(sc3c2C(=O)N[C@@H](/C=C\c2ccccc2)N3)C1,,55.6,,,
Nc1ccc2c(c1)sc(=O)n2CC(=O)c1ccc2ccccc2c1,> 200,4.9,,,
O=C(Cn1c(=O)oc2ccccc21)c1cccc2ccccc12,29.9,3,6.5,,
CCCCN1C(=O)C(O)(CC(=O)c2cccc(OC)c2)c2ccccc21 (configuration not stated),8.8,100,17.2,,
CC(C)N1C(=O)C(O)(CC(=O)c2ccco2)c2ccccc21 (configuration not stated),41.1,13.1,61.6,,
CC(C)N1C(=O)[C@@](O)(CC(=O)c2cccc3ccccc23)c2ccccc21,,55.3,,,
O=C(Cn1c(=O)oc2ccc([N+](=O)[O-])cc21)N1CCC(N2CCCC2)CC1,,16.8,55.8,,
CCCN1C(=O)C(O)(CC(=O)c2cccc3ccccc23)c2ccccc21 (configuration not stated),20.4,23,21.1,,
COCCCNC(=O)Cc1c(C)c2c(O)cc(C)cc2oc1=O,,26,,,
C=CCN1C(=O)C(O)(CC(=O)c2ccc3ccccc3c2)c2ccccc21 (configuration not stated),,31.7,24.5,,
COc1ccc(C(=O)Cn2c(=O)oc3ccc(F)cc32)cc1OC,28.8,20.5,4.4,,
O=C(CN1C(=O)COc2ccccc21)c1c[nH]c2ccccc12,37.1,59.8,109,,
CN(C)c1ccc(C(=O)Cn2c(=O)oc3ccccc32)cc1,36.5,11.9,,,
CCCC(=O)Nc1ccc(Cl)c(NC(=O)COc2ccccc2OC)c1,,14.2,,,
